This note sets out measurements from ChEMBL document CHEMBL4732170, “Discovery of Small-Molecule Antagonists of the PWWP Domain of NSD2” (J Med Chem, 2021).

Activity calls are given as the source filed them. The rule behind the calls is not given here.

Test [1] addresses T1, Histone-lysine N-methyltransferase NSD2 (Homo sapiens, UniProt O96028).
T1 sequence (O96028 whole entry): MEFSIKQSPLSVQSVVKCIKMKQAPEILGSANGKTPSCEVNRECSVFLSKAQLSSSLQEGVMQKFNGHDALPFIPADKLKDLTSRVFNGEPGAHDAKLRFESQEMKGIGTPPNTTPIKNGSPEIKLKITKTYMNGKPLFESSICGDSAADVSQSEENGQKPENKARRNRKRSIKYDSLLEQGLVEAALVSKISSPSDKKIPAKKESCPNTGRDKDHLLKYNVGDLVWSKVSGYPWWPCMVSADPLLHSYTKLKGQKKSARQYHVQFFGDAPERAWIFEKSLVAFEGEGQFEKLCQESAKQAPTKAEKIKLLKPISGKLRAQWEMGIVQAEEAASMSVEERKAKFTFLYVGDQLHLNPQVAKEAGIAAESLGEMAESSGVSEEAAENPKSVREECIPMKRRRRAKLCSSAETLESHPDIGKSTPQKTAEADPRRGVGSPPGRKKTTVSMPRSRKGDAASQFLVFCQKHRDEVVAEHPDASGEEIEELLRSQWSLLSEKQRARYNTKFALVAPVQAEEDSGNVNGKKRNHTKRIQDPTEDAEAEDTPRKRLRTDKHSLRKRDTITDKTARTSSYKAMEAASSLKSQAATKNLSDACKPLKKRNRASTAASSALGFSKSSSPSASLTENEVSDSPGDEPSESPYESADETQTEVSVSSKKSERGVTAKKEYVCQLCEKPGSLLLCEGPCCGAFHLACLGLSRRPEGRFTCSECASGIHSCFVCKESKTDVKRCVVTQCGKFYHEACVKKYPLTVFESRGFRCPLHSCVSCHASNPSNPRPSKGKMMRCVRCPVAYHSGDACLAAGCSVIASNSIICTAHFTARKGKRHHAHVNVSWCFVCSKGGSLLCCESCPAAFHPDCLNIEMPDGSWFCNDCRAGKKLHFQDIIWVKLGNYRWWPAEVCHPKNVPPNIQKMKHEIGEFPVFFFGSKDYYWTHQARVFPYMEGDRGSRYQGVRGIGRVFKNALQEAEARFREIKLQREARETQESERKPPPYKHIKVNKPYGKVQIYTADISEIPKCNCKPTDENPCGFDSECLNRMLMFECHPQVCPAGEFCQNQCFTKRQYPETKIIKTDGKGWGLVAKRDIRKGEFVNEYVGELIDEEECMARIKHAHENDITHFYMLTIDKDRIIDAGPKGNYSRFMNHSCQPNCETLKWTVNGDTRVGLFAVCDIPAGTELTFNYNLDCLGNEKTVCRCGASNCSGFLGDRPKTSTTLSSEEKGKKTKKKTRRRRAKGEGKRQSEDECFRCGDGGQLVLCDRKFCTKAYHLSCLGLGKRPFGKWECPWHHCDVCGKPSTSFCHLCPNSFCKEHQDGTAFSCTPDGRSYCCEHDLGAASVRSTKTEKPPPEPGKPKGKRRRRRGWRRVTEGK
In words: Binding affinity to NSD2 PWWP1 domain (unknown origin) assessed as dissociation constant by isothermal titration calorimetric analysis. An outline of the steps: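 Reverse ITC: purified NSD2-PWWP1 (aa 211-350, human, E. coli-expressed, His-tag removed) dialyzed into 20 mM Tris pH 7.5, 100 mM NaCl. Protein at 1 mM titrated into cell holding 40 μM ligand, 1% DMSO in both. Twelve 4 μL injections at 25 °C. Kd from one-binding-site model fit.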

Test [2] deals with T2, Peregrin (Homo sapiens) (UniProt P55201).
T2 sequence (whole entry): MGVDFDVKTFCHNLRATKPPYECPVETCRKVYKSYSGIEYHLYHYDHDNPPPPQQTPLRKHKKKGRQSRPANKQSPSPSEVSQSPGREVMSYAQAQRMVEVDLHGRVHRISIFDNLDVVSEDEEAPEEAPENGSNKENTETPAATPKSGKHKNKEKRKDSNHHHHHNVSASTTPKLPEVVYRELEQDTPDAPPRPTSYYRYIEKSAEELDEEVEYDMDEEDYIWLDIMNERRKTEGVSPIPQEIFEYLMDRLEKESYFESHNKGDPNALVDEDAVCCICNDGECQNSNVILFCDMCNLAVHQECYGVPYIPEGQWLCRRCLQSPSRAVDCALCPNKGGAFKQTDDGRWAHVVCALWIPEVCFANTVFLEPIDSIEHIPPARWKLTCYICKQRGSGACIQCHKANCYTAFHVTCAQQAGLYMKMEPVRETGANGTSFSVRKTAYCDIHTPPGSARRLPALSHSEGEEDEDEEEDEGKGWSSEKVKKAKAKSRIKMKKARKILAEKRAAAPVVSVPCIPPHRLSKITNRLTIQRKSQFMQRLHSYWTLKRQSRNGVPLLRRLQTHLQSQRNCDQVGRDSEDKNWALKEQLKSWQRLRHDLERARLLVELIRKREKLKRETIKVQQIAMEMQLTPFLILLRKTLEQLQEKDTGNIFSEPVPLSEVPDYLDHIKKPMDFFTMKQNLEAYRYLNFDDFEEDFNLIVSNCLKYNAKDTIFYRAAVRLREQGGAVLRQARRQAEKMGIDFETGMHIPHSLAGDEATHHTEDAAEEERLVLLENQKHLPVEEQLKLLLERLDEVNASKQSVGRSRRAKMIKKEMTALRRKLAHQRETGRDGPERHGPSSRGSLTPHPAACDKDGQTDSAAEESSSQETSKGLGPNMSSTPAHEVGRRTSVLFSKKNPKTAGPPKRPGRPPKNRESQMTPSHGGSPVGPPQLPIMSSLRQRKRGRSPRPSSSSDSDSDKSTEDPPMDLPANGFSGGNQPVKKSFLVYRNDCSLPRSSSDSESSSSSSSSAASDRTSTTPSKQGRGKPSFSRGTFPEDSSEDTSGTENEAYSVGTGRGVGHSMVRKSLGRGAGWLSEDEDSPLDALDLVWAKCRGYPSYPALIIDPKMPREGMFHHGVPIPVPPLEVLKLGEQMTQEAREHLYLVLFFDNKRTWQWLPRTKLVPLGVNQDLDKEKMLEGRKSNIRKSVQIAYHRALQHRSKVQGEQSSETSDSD
The test can be described thus: Binding affinity to BRPF1 PWWP domain (unknown origin) assessed as aggregation temperature at 400 uM by heating at 25 to 85 degC by differential static light scattering method.

Test [3] has as its target DNA (cytosine-5)-methyltransferase 3B (Homo sapiens) (UniProt Q9UBC3). In words: Binding affinity to DNMT3b PWWP domain (unknown origin) assessed as aggregation temperature at 400 uM by heating at 25 to 85 degC by differential static light scattering method.
The target of test [4] is DNA mismatch repair protein Msh6 (Homo sapiens) (UniProt P52701). The test can be described thus: Binding affinity to MSH6 PWWP domain (unknown origin) assessed as aggregation temperature at 400 uM by heating at 25 to 85 degC by differential static light scattering method.
Test [5] concerns the target T3, Histone-lysine N-methyltransferase NSD2 (Homo sapiens) (UniProt O96028).
T3 sequence (whole entry): T1 sequence (O96028 whole entry)
The settings on record: filed as antagonist, dose 400.0 µM.

Sequence of DNA mismatch repair protein Msh6 (Homo sapiens) (P52701 whole entry, the tested form may be a part): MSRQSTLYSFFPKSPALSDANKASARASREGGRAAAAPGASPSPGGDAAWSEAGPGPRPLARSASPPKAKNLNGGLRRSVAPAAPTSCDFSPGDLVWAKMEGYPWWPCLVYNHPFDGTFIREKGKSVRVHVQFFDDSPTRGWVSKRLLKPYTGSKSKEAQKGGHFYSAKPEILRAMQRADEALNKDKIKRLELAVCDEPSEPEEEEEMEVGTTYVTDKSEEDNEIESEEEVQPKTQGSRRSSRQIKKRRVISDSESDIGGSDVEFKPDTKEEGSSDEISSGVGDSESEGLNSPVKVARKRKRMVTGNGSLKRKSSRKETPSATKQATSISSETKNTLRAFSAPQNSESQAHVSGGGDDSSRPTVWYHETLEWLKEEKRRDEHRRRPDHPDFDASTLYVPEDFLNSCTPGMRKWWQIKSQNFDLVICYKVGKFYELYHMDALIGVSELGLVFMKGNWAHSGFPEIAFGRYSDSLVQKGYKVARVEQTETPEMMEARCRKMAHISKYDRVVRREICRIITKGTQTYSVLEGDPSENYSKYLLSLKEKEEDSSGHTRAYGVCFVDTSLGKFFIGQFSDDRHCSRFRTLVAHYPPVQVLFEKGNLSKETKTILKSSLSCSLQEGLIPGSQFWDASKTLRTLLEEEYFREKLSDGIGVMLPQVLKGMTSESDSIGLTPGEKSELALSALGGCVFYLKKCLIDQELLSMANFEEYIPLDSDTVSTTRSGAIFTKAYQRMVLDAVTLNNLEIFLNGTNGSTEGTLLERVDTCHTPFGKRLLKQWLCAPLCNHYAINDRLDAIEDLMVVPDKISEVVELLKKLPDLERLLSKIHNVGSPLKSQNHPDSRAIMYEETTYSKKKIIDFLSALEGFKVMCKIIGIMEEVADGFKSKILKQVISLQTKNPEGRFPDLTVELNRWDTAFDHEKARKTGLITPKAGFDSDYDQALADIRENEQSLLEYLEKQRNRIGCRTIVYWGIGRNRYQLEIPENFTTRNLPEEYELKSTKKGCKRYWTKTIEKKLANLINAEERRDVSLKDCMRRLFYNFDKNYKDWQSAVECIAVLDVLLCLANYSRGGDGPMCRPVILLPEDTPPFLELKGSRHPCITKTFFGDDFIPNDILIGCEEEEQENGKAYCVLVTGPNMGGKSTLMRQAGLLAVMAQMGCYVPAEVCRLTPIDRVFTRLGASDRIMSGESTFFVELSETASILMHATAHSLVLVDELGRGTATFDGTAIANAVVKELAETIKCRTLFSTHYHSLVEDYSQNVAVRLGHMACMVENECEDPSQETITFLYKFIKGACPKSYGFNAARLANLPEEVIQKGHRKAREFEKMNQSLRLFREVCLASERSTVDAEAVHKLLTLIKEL

The term Kd denotes the equilibrium constant for the complex coming apart. Turning to `N#Cc1ccc(C(C(N)=O)N2CCC2c2ccc(Cl)cc2)cc1` (stereo not given), the Kd in test [1] amounted to 8.9 µM. Further, the outcome in test [2], in test [3] and in test [4] was inactive. The deltaT in test [5] turned out to be 3.9 °C.
